From ChEMBL document CHEMBL3758106, “Antitumor Activity of Americanin A Isolated from the Seeds of Phytolacca americana by Regulating the ATM/ATR Signaling Pathway and the Skp2-p27 Axis in Human Colon Cancer Cells” (J Nat Prod, 2015) come the findings set out here.

Calls of active or inactive are those of the source. The calls are words filed in the database; no cut-off is given here.

Broadly, the IC50 is the point on the concentration scale where inhibition reaches its midpoint.

Assay [1] in a line: Upregulation of ATR expression in human HCT116 cells up to 24 hrs at 1 hr by Western blot analysis. Conditions: HCT-116. In kind it is functional, cell-based. For orientation: A western blot detects proteins with antibodies after separation by electrophoresis.
A short description of assay [2]: Downregulation of CDK2 expression in human HCT116 cells at 7.5 to 30 uM after 24 hrs by Western blot analysis. In kind it is functional, cell-based. To be noted: HCT-116. In short, it runs like this:
(§1)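 HCT116 cells exposed 24 h in complete medium; lysed in RIPA buffer (pH 8.0), protein by BCA, equal loads run on 8–13% SDS-PAGE, PVDF transfer, blocked in 5% BSA/TBST, primary antibodies overnight at 4 °C, HRP secondaries 2 h RT, ECL detection; β-actin as loading control.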

Assay [3] in a line: Antiproliferative activity against human HCT116 cells assessed as cell viability after 24 hrs by SRB assay. To be noted: HCT-116, 24 h. In kind it is functional, cell-based. The gist of the method: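 HCT116 cells in 96-well plates exposed 24, 48 or 72 h; TCA fixation, 0.4% SRB staining, dye solubilised in 10 mM Tris pH 10.0, absorbance at 515 nm; viability relative to solvent-treated control.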
On the technique in general: Sulforhodamine B stains cellular protein and so reports cell mass.

For assay [4], the system named is HCT-116. Nature of the assay: Induction of cell cycle arrest in human HCT116 cells assessed as accumulation at sub-G1 phase at 30 uM after 24 hrs by propidium iodide staining-based flow cytometric analysis in presence of RNase A (reference value: 1.5%). In kind it is functional. On the technique in general: A flow cytometer gives signals particle by particle.
The subject of assay [5] is HCT-116. Nature of the assay: Induction of apoptosis in human HCT116 cells assessed as cleaved caspase 3 level at 30 uM up to 24 hrs by Western blot analysis. In kind it is functional, cell-based.
Assay [6] deals with HCT-116. Nature of the assay: Induction of cell cycle arrest in human HCT116 cells assessed as accumulation at G2/M phase at 7.5 uM after 48 hrs by propidium iodide staining-based flow cytometric analysis in presence of RNase A (reference value: 19.7%). The format is functional.
For assay [7], the system named is HCT-116. Briefly: Induction of morphological change in human HCT116 cells assessed as appearance of rounded cells at 30 uM after 24 to 48 hrs by phase contrast microscopic analysis. The format is functional, cell-based. In short, it runs like this:
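HCT116 cells incubated with compound for 24 h, then viewed and photographed under phase-contrast microscopy; also examined at 48 h.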

In assay [8] the test system is HCT-116. Nature of the assay: Induction of cell cycle arrest in human HCT116 cells assessed as accumulation at G0/G1 phase at 7.5 uM after 48 hrs by propidium iodide staining-based flow cytometric analysis in presence of RNase A (reference value: 54.3%). The format is functional.
Assay [9] in a line: Downregulation of cyclin A expression in human HCT116 cells at 7.5 to 30 uM after 24 hrs by Western blot analysis. In kind it is functional, cell-based. Conditions: HCT-116. In short, it runs like this: as §1
Assay [10] has as its target S-phase kinase-associated protein 1/2 (Homo sapiens) (UniProt Q13309+P63208). Nature of the assay: Inhibition of Skp2/Skp1 protein interaction in human HCT116 cells after 24 hrs by immunoprecipitation assay. Conditions: HCT-116. The format is cell-based. The gist of the method: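 Protein measured by Bradford. Equal protein incubated with Protein G sepharose and the capture antibody (anti-p53, anti-Cul-1 or anti-Skp2) overnight at 4 °C. Bead eluates boiled in Laemmli/2-mercaptoethanol and analysed by Western blot.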

Assay [11] relates to HCT-116. Nature of the assay: Induction of apoptosis in human HCT116 cells assessed as viable cells at 30 uM after 48 hrs by annexin V-FITC/propidium iodide staining-based flow cytometric analysis (reference value: 87.4%). In kind it is functional. Conditions: HCT-116, 48 h, read-out: Activity.
The test system of assay [12] is HCT-116. Nature of the assay: Reduction in histone H3 Lys9 acetylation in human HCT116 cells at 7.5 to 30 uM after 24 hrs by Western blot analysis. In kind it is functional, cell-based.
For assay [13], the system named is Mus musculus. Briefly: Downregulation of Skp2 in human HCT116 cells xenografted in nude mouse at 5 to 10 mg/kg, ip administered 3 times per week measured on day 41 by Western blot analysis. The format is functional, organism-based. Conditions: HCT-116. The gist of the method: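 Excised frozen xenograft tumours homogenised in lysis buffer; protein by Bradford assay, then Western blotting for Skp2 with β-actin as control.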

For assay [14], the system named is HCT-116. Nature of the assay: Induction of cell cycle arrest in human HCT116 cells assessed as accumulation at G2/M phase at 15 uM after 24 hrs by propidium iodide staining-based flow cytometric analysis in presence of RNase A (reference value: 20.6%). The format is functional.
In assay [15] the target is Serine-protein kinase ATM/ATR (Homo sapiens) (UniProt Q13315+Q13535). Briefly: Activation of ATM/ATR in human HCT116 cells assessed as downregulation of cdc25C level after 24 hrs by Western blot analysis. The format is cell-based. To be noted: HCT-116. The gist of the method: as §1
Assay [16] relates to HCT-116. Briefly: Induction of cell cycle arrest in human HCT116 cells assessed as accumulation at sub-G1 phase at 30 uM after 48 hrs by propidium iodide staining-based flow cytometric analysis in presence of RNase A (reference value: 6.5%). In kind it is functional.
Assay [17] in a line: Upregulation of MDM2 expression in p53-null human HCT116 cells at 7.5 to 30 uM after 24 hrs by Western blot analysis. The format is functional, cell-based. Conditions: HCT-116.
Assay [18] has as its system HCT-116. Briefly: Induction of apoptosis in human HCT116 cells assessed as decrease in Bcl-xL expression at 7.5 to 30 uM after 48 hrs by Western blot analysis. In kind it is functional, cell-based. In short, it runs like this: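 HCT116 cells exposed 48 h; Western blot of RIPA lysates (BCA quantification, SDS-PAGE, PVDF, overnight primary antibodies at 4 °C, HRP secondary, ECL).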

For the next assay, the system named is CAKI-1. Briefly: Antiproliferative activity against human CAKI-1 cells after 24 to 72 hrs by SRB assay. In kind it is functional, cell-based. The gist of the method: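 Cells grown in 96-well plates (RPMI 1640; MRC-5 in MEM, 10% FBS, antibiotics) with compound […]; fixed in 10% TCA 30 min at 4 °C, stained 0.4% SRB in 1% acetic acid 1 h, dye dissolved in 10 mM Tris pH 10.0, A515 read; viability as % of solvent control, IC50 by nonlinear regression; mean of three independent experiments.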

Assay [19] in a line: Antitumor activity against human HCT116 cells xenografted in nude mouse assessed as tumor growth inhibition at 5 mg/kg, ip administered 3 times per week measured on day 41. The format is functional. To be noted: HCT-116, ip, 984 h, read-out: TGI. The gist of the method:
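Nude mice given 2 × 10^6 HCT116 cells subcutaneously in flank; at ~120 mm3 randomised, six per group; ip dosing in 200 μL, test agent 5 or 10 mg/kg three times weekly, irinotecan 10 mg/kg once weekly; tumour volume measured twice weekly to day 41; body weight tracked for toxicity.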

The test system of assay [20] is Mus musculus. Nature of the assay: Upregulation of p21 in human HCT116 cells xenografted in nude mouse at 5 to 10 mg/kg, ip administered 3 times per week measured on day 41 by Western blot analysis. The format is functional, organism-based. To be noted: HCT-116. In short, it runs like this: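 HCT116 xenografts in nude mice dosed ip at 5 or 10 mg/kg three times weekly to day 41. Portions of the excised frozen tumors were thawed on ice, homogenized in complete lysis buffer, protein quantified by Bradford, and p21, p27 and Skp2 assessed by Western blot with β-actin as internal control.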

For assay [21], the system named is HCT-116. Nature of the assay: Induction of apoptosis in human HCT116 cells assessed as cleaved caspase 8 level at 30 uM up to 24 hrs by Western blot analysis. The format is functional, cell-based.
Assay [22] deals with HCT-116. Nature of the assay: Induction of apoptosis in human HCT116 cells assessed as late apoptotic cells at 15 uM after 48 hrs by annexin V-FITC/propidium iodide staining-based flow cytometric analysis (reference value: 5.2%). The format is functional.

Sequence of S-phase kinase-associated protein 1/2 (Homo sapiens) (P63208 whole entry, looked up): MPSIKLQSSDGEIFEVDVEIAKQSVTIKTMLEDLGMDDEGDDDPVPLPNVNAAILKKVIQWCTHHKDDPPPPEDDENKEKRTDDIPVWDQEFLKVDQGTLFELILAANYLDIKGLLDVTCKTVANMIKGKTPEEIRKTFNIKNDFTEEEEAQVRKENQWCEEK
Sequence of S-phase kinase-associated protein 1/2 (Homo sapiens) (Q13309 whole entry, looked up): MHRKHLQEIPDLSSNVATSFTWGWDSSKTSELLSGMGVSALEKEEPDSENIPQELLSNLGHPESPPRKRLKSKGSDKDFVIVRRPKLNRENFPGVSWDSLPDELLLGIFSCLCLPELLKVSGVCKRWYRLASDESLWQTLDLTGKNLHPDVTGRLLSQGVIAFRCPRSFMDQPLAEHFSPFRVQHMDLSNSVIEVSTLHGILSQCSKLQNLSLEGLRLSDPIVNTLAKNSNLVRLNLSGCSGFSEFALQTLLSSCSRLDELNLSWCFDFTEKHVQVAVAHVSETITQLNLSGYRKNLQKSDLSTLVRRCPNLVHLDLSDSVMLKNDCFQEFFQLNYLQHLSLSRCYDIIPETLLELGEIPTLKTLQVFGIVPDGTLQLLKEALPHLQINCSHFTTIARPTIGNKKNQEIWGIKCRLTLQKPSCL

For the molecule `O=C/C=C/c1ccc2c(c1)O[C@@H](CO)[C@H](c1ccc(O)c(O)c1)O2` [AMERICANIN A], the Activity result in [1] was “Dose-dependent effect”; with HCT-116 [4] it was 4%; in the assay with HCT-116 [6], 19%; in the assay with HCT-116 [8] it was 55.2%; in the assay with HCT-116 [14], 31.8%; in assay [15], “Dose-dependent effect”. For the same molecule, the Activity was 52% in the assay with HCT-116 [16] and 11.1% in the assay on HCT-116 [22]. The result (in [2]; in the assay with HCT-116 [5]; in the assay on HCT-116 [7]; in assay [9]; in the assay with HCT-116 [12]; in the assay on Mus musculus [13]) was Active. The outcome (in assay [17]; in the assay with HCT-116 [18]; in the assay on Mus musculus [20]; in the assay on HCT-116 [21]) was Active. The values for the IC50 (in [3]; in the assay on CAKI-1) were 24.1 µM and 66.4 µM, respectively. In assay [10], the inhibition result is “inactive”. Moreover, in the assay with HCT-116 [11], the viability at 30 µM is 51.4%. The inhibition in vivo at 5 mg/kg in assay [19] was found to be 45%.
